From PubChem BioAssay
KCNK3 block: human KCNK3 channel inhibitors, primary screen, CHO cells, FluxOR thallium flux, B-score; FluxOR fluorescence; stronger effect = lower value; Potassium channel subfamily K member 3 (Homo sapiens), O14649; B-score at 10 µM; AID 602410, 2012; 0.84% of 340,000 active;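 active = B-score under library mean minus 4 SD, starting fluorescence ratio at most library mean plus 5 SD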;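 note: more negative B-score means stronger inhibition of thallium flux through KCNK3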
KCNK9 inh: KCNK9 potassium channel inhibitors, primary screen, HEK293 cells, thallium flux. AID 488922, 2010. B-score at 10 µM. 1.2% of 310,000 active. FluxOR thallium flux fluorescence; stronger effect = lower value. Potassium channel subfamily K member 9 (Homo sapiens), Q9NPC2;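 active = ratio B-score over 3 SD below the library mean, with starting fluorescence within 5 SD of its mean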;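 note: negative B-score means less thallium flux so channel inhibition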
hERG protect: hERG rescue from dofetilide block, primary screen, cell-based, CHO-hERG, FluxOR thallium flux, dofetilide IC70; 0.51% of 310,000 active; Voltage-gated inwardly rectifying potassium channel KCNH2 (Homo sapiens), Q12809; activation (rescue from dofetilide block), less the hit threshold, % at 10 µM; dofetilide IC70 present;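 active = activation above the mean of controls blocked by dofetilide plus 5 SD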;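 note: thallium influx through hERG after potassium depolarization seen as dye fluorescence rise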
Kir21 block: inhibitors of mouse Kir2.1 inward-rectifier potassium channel | Inward rectifier potassium channel 2 (Mus musculus), P35561 | HEK293-Kir2.1, FluxOR thallium flux fluorescence; stronger effect = lower value | B-score at 10 µM | 0.85% of 310,000 active | AID 1672, 2009;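 active = fluorescence ratio B-score at or below minus 3 SD of library scores, with starting-brightness B-score within 2 SD, cut at about -4.2 in these data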;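 note: channel flux triggered by added potassium and thallium sulfate stimulus; B-score of peak minus minimum fluorescence over baseline after thallium stimulus; more negative B-score means stronger Kir2.1 block with less thallium influx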
Target sequence (P35561 whole entry, looked up): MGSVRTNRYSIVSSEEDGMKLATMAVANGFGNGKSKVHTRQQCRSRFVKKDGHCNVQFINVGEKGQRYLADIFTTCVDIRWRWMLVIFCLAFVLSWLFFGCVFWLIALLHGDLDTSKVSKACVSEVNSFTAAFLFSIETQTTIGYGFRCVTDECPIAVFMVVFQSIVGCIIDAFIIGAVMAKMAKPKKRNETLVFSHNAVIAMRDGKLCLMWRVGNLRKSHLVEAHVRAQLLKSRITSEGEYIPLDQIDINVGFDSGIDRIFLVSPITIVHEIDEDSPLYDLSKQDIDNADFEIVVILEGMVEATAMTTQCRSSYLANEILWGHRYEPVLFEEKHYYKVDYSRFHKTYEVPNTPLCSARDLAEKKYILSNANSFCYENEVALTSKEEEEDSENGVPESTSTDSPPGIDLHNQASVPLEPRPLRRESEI
KCNQ1 pot: potentiators or activators of KCNQ1 channel, primary screen, cell-based, thallium flux, high-throughput; Potassium voltage-gated channel subfamily KQT member 1 (Homo sapiens), P51787; CHO-K1 KCNQ1, thallium flux FluxOR fluorescence; stronger effect = higher value; B-score at 10 µM; 0.35% of 310,000 active;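 active = fluorescence ratio B-score, a plate-corrected score, at least three library SD, with initial intensity B-score within 5 SD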
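Material: CHO-K1 cells stably expressing KCNQ1. Medium: assay buffer for compound exposure, DMSO matched across wells. Reagent: K+/Tl+ depolarizing stimulus. Compound dosing: single-concentration screen. Times: 37 °C overnight plating, 90-min dark dye load, 20-min compound pretreatment. Technique: FluxOR Tl+ flux fluorescence.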
KCNQ1 block: inhibitors of human KCNQ1 channel, primary screen, cell-based, thallium flux, high-throughput; CHO-K1 KCNQ1, FluxOR thallium flux fluorescence; stronger effect = higher value; AID 2642, 2010; 1.3% of 310,000 active; B-score at 10 µM;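 active = compounds whose thallium flux B-score, printed positive for inhibition, exceeds three library SD while starting fluorescence stays within three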;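 note: channel opened by potassium depolarization with thallium stimulus after 20 min compound exposure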
The depositor's hits bear a star. A selection: hits, their analogues and other compounds. The true share with any hit is near 3.7%.

For Cc1cccc(C(=O)N/N=C/c2coc3ccccc3c2=O)c1 the results were KCNK3 block inactive, KCNK9 inh inactive, hERG protect -13, Kir21 block -0.27, KCNQ1 pot inactive and KCNQ1 block inactive.
Screening CC1CCC(C(C)C)C(OC(=O)C[n+]2cc(-c3ccc(Cl)cc3)n3c2CCCCC3)C1 (stereo unspecified) returned KCNK3 block -9.8*, KCNK9 inh inactive, hERG protect -25, Kir21 block -8.6*, KCNQ1 pot inactive and KCNQ1 block 6*.
`C[C@H](NC(=O)c1nc[nH]c1C(=O)NC1CCN(C(=O)OC(C)(C)C)CC1)C(=O)OCc1ccccc1` gave KCNK3 block inactive, KCNK9 inh inactive, hERG protect -18, Kir21 block 1.2, KCNQ1 pot inactive and KCNQ1 block inactive.
Screening COc1ccc(CC(=O)NC(C)c2nnc(SCCOc3ccc(OC)cc3)n2C)cc1 (stereo unspecified) returned KCNK3 block inactive, KCNK9 inh inactive, hERG protect -17, Kir21 block -4.3*, KCNQ1 pot inactive and KCNQ1 block inactive.
`CC1CCCCC1NCC(=O)NCc1ccc(F)cc1` (stereo unspecified) gave KCNK3 block inactive, KCNK9 inh inactive, hERG protect 4.7*, Kir21 block 0.55, KCNQ1 pot inactive and KCNQ1 block inactive.
Screening CCCCCNCc1ccc(Br)cc1 returned KCNK3 block inactive, KCNK9 inh inactive, hERG protect -5, Kir21 block 1.6, KCNQ1 pot inactive and KCNQ1 block inactive.
Screening CSCCC(NC(=O)c1ccccc1Cl)C(=O)N1CCCCC1 (stereo unspecified) returned KCNK3 block inactive.
COC(=O)C1=C(C)N(c2cccc(OC)c2)C(=O)/C1=C\c1ccco1 was read as KCNK3 block inactive, KCNK9 inh -7.3*, hERG protect -6, Kir21 block 0.28, KCNQ1 pot inactive and KCNQ1 block inactive.
For COc1ccc2[nH]c(=O)c(CN(Cc3nnnn3Cc3ccco3)C3CCCCC3)cc2c1 the results were KCNK3 block inactive, KCNK9 inh inactive, hERG protect -31, Kir21 block -4.5*, KCNQ1 pot inactive and KCNQ1 block inactive.
Screening Cc1noc(C)c1S(=O)(=O)Nc1cccc(C(F)(F)F)c1 returned KCNK3 block inactive, KCNK9 inh inactive, hERG protect -8, Kir21 block -0.01, KCNQ1 pot inactive and KCNQ1 block 6*.
CCCC(=NC(C)CC)C1=C(O)CC(c2ccccc2)CC1=O (stereo unspecified) was read as KCNK3 block inactive, KCNK9 inh inactive, hERG protect -11, Kir21 block -1.4, KCNQ1 pot inactive and KCNQ1 block inactive.
O=C(O)CN1C(=O)Nc2ccc(Br)cc2C1c1ccccc1 (stereo unspecified) was read as KCNK3 block inactive, KCNK9 inh inactive, hERG protect -7, Kir21 block -1.2, KCNQ1 pot inactive and KCNQ1 block inactive.
For CC(C)CC(=O)NC(=S)Nc1nc(-c2ccc(Cl)cc2)cs1 the results were KCNK3 block inactive, KCNK9 inh inactive, hERG protect -4, Kir21 block -0.9, KCNQ1 pot inactive and KCNQ1 block inactive.
Screening CCOC(=O)Cc1cc(=O)[nH]n(-c2ccccc2)c1=O returned KCNK3 block inactive.
For CCOC(=O)/C(=C\c1ccccc1)NC(=O)c1ccccc1 the results were KCNK3 block inactive, KCNK9 inh inactive, hERG protect -9, Kir21 block -1.6, KCNQ1 pot inactive and KCNQ1 block inactive.
COc1ccc(-c2c(C)c3ccc(OCC(C)=O)cc3oc2=O)cc1 was read as KCNK9 inh inactive, hERG protect 5.7*, Kir21 block -0.72, KCNQ1 pot inactive and KCNQ1 block inactive.
`Cc1cccc(Cn2c(Cc3ccccc3)nc3ccccc32)c1` gave KCNK3 block inactive, KCNK9 inh inactive, hERG protect -13, Kir21 block -11*, KCNQ1 pot inactive and KCNQ1 block inactive.
For CCN(C1CCCCC1)S(=O)(=O)c1cc(C)ccc1OC the results were KCNK3 block inactive, KCNK9 inh inactive, hERG protect -17, Kir21 block -2.2, KCNQ1 pot inactive and KCNQ1 block inactive.
For COc1cc(C)c(S(=O)(=O)N2CCCC2)cc1C(C)C the results were KCNK3 block inactive, KCNK9 inh inactive, hERG protect -11, Kir21 block -4.4*, KCNQ1 pot inactive and KCNQ1 block inactive.
For OC(CN1CCN(c2ncc(C(F)(F)F)cc2Cl)CC1)c1ccccc1 (stereo unspecified) the results were KCNK3 block inactive, KCNK9 inh inactive, hERG protect -6, Kir21 block -0.55, KCNQ1 pot inactive and KCNQ1 block inactive.
For CC(=O)/C(=N/Nc1ccc([N+](=O)[O-])cc1)N1CCCc2ccccc21 the results were KCNK3 block inactive, KCNK9 inh inactive, hERG protect -1, Kir21 block -0.78, KCNQ1 pot inactive and KCNQ1 block inactive.
O=C(c1cccs1)c1ccc(-c2cccs2)s1 was read as KCNK3 block inactive, KCNK9 inh -6.8*, hERG protect -6, Kir21 block -3.7, KCNQ1 pot inactive and KCNQ1 block inactive.
Screening CCC/C(O)=C1\C(=O)CC(C)(C)CC1=NCc1ccccc1 returned KCNK3 block inactive, KCNK9 inh inactive, hERG protect -11, Kir21 block -0.93, KCNQ1 pot inactive and KCNQ1 block inactive.
CSC(=S)N/N=C/c1ccc(Br)cc1 was read as KCNK3 block inactive, KCNK9 inh inactive, hERG protect 19*, Kir21 block 0.26, KCNQ1 pot 41* and KCNQ1 block inactive.
Screening CCOC(=O)C1=C(C(F)(F)F)Nc2ncnn2C1c1cc(OC)ccc1OC (stereo unspecified) returned KCNK3 block inactive, KCNK9 inh inactive, hERG protect -3, Kir21 block -1.5, KCNQ1 pot inactive and KCNQ1 block inactive.
For Cc1ccc(OCCSc2nnc(NC(=O)c3ccco3)s2)cc1 the results were KCNK3 block inactive, KCNK9 inh inactive, hERG protect -4, Kir21 block -0.46, KCNQ1 pot inactive and KCNQ1 block inactive.
Cc1cccc(NC(=S)NNC(=O)c2csc3c2CCC(C)C3)c1 (stereo unspecified) was read as KCNK3 block inactive, KCNK9 inh inactive, hERG protect -1, Kir21 block -1.3, KCNQ1 pot 20* and KCNQ1 block inactive.
